{"data": "Results gathered from unrelated publications", "target": "cAMP-dependent protein kinase catalytic subunit PRKX (PRKX, Homo sapiens, UniProt P51817)", "Residues used in one study (P51817 1-358)": "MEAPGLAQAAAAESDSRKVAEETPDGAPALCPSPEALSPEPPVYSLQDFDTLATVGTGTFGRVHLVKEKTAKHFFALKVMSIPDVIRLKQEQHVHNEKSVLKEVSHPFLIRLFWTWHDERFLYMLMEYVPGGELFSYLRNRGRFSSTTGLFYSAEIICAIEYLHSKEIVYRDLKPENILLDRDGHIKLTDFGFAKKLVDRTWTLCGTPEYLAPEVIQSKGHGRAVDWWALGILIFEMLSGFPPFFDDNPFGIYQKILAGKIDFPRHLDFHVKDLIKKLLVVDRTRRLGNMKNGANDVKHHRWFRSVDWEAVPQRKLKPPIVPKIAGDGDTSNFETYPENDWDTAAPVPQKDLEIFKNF", "note": "Each line is one published result; the experiments were not run side by side."}
{"Structure (SMILES)": "O=c1cc(-c2cccc3c2Sc2ccccc2S3)oc(N2CCOCC2)c1", "observed": "enzyme activity", "action": "inhibitor", "tested at": "0.5 µM", "measurement": "remaining activity", "result": "113%"}
{"Structure (SMILES)": "C[C@H](c1cccc(C#N)c1)n1cc(Cl)cc(C(N)=O)c1=N", "observed": "cell-free assay", "technique": "competition with immobilised ligand", "tested at": "1 µM", "measurement": "remaining binding", "result": "100%"}
{"Structure (SMILES)": "CN1CC(Oc2cnc(C#N)cc2-c2ccn3nc(NC(=O)C4CC4)cc3c2)C1", "observed": "enzyme activity", "action": "inhibitor", "tested at": "1 µM", "measurement": "inhibition", "result": "5%"}
{"Structure (SMILES)": "CC1=C(C#N)C(c2ccc3c(c2)c(NC(=O)c2ccccc2C)nn3C)C(C#N)=C(C)N1", "observed": "cell-free assay", "technique": "competition with immobilised ligand", "tested at": "1 µM", "measurement": "remaining binding", "result": "76%"}
{"Structure (SMILES)": "Cc1ccc(NC(=O)c2ccc(C)c(C(F)(F)F)c2)cc1C#Cc1nn(C2CCC(O)CC2)c2ncnc(N)c12 (centres unmarked)", "observed": "cell-free assay", "tested at": "10 µM", "measurement": "remaining signal", "result": "105%"}
{"Structure (SMILES)": "Cn1cnc(Br)c1C1=CN(c2ncnc3[nH]cnc23)CCS1", "observed": "enzyme activity", "action": "inhibitor", "technique": "radiometric", "tested at": "2 µM", "measurement": "inhibition", "result": "92.8%"}
{"Structure (SMILES)": "C[C@@]1(Cc2ccc(C#N)cc2)C(=O)N(c2cc(Cl)cc(Cl)c2)c2ncc(C(=O)NC3(c4nc(C5CCC5)no4)CC3)n21", "observed": "cell-free assay", "technique": "competition with immobilised ligand", "tested at": "1 µM", "measurement": "remaining binding", "result": "100%"}
{"Structure (SMILES)": "CC(C)(C)c1nc(-c2cccc(NS(=O)(=O)c3c(F)cccc3F)c2F)c(-c2ccnc(N)n2)s1", "observed": "enzyme activity", "action": "inhibitor", "technique": "radiometric", "tested at": "1 µM", "measurement": "remaining activity", "result": "77%"}
{"Structure (SMILES)": "CCOc1cc(-c2nncn2C)ccc1Nc1ncc2cc(C)nc(NCC(C)(C)C)c2n1", "observed": "enzyme activity", "action": "inhibitor", "technique": "FRET", "tested at": "1 µM", "measurement": "inhibition", "result": "< 15%"}
{"Structure (SMILES)": "CNC(=O)c1ccc(Nc2ncc(C(F)(F)F)c(NCc3nccnc3N(C)S(C)(=O)=O)n2)cc1", "observed": "cell-free assay", "technique": "competition with immobilised ligand", "tested at": "0.1 µM", "measurement": "remaining binding", "result": "95%"}
{"Structure (SMILES)": "CNC(=O)c1cc(Oc2ccc(NC(=O)Nc3ccc(Cl)c(C(F)(F)F)c3)cc2)ccn1", "observed": "enzyme activity", "action": "inhibitor", "tested at": "10 µM", "measurement": "inhibition", "result": "48%"}
{"Structure (SMILES)": "Cc1ccc(C(=O)NCc2ccsc2)cc1C#Cc1cn(C(C)C)c2ncnc(N)c12", "observed": "enzyme activity", "action": "inhibitor", "tested at": "1 µM", "measurement": "activity vs control", "result": "110%"}
{"Structure (SMILES)": "COc1cc2ncnc(Nc3ccc(Oc4ccccc4)cc3C)c2cc1OC", "observed": "enzyme activity", "action": "inhibitor", "tested at": "1 µM", "measurement": "inhibition", "result": "6%"}
{"Structure (SMILES)": "Cc1ccc(NC(=O)c2ccc(CN3CCN(C)CC3)cc2)cc1Nc1nc(-c2cccnc2)cs1", "observed": "cell-free assay", "tested at": "0.5 µM", "measurement": "remaining signal", "result": "99.5%"}
{"Structure (SMILES)": "CN(C(=O)c1ccccc1)c1cc(N(C)c2ccc3c(c2)CCc2ccc(C(=O)NCCN4CCOCC4)cc2C3=O)ccc1F", "observed": "cell-free assay", "technique": "competition with immobilised ligand", "tested at": "1 µM", "measurement": "remaining binding", "result": "93%"}
{"Structure (SMILES)": "CCCS(=O)(=O)Nc1ccc(F)c(C(=O)c2c[nH]c3ncc(-c4ccc(Cl)cc4)cc23)c1F", "observed": "enzyme activity", "action": "inhibitor", "tested at": "1 µM", "measurement": "inhibition", "result": "< 10%"}
{"Structure (SMILES)": "Cc1ccc(Nc2nccc(N(C)c3ccc4c(C)n(C)nc4c3)n2)cc1S(N)(=O)=O", "observed": "enzyme activity", "action": "inhibitor", "tested at": "0.3 µM", "measurement": "inhibition", "result": "61%"}
{"Structure (SMILES)": "CCS(=O)(=O)c1cc2cc(C[C@@](O)(CC(C)(C)c3ccc(F)cc3C(N)=O)C(F)(F)F)[nH]c2cn1", "observed": "cell-free assay", "technique": "competition with immobilised ligand", "tested at": "1 µM", "measurement": "remaining binding", "result": "77%"}
{"Structure (SMILES)": "CCCOc1ccc(OC)c(F)c1C(=O)c1ccc(C(=O)N[C@@H]2CNC[C@H]2NC(=O)c2ccc3[nH]ncc3c2)cc1", "observed": "enzyme activity", "action": "inhibitor", "tested at": "50 nM", "measurement": "remaining activity", "result": "16%"}
{"Structure (SMILES)": "Cc1sc(C(=O)NC2COC2)cc1-n1cc(NC(=O)Nc2c(F)cccc2Cl)cn1", "observed": "enzyme activity", "action": "inhibitor", "tested at": "10 µM", "measurement": "remaining activity", "result": "87.5%"}
{"Structure (SMILES)": "O=C1NC(c2ccccn2)Sc2ccccc21 (centres unmarked)", "observed": "cell-free assay", "technique": "competition with immobilised ligand", "tested at": "1 µM", "measurement": "remaining binding", "result": "100%"}
{"Structure (SMILES)": "O=C1Nc2ccc(Cl)cc2C1=Cc1cc(Cl)c(O)c(Cl)c1", "observed": "cell-free assay", "tested at": "0.5 µM", "measurement": "remaining signal", "result": "92.1%"}
{"Structure (SMILES)": "CC/C(=N\\NC(=O)NCc1cccc(O)c1)c1ccc(O)c(C)c1O", "observed": "enzyme activity", "action": "inhibitor", "tested at": "0.1 µM", "measurement": "inhibition", "result": "81.9%"}
{"Structure (SMILES)": "CO[C@@H](C)c1c(Nc2ccc([C@@H](N(C)C(=O)C3CCS(=O)(=O)CC3)C(F)(F)F)cc2)cnc2cc(Cl)nn12", "observed": "cell-free assay", "technique": "competition with immobilised ligand", "tested at": "1 µM", "measurement": "remaining binding", "result": "84%"}
{"Structure (SMILES)": "CCN(CC)CCNC(=O)c1c(C)[nH]c(/C=C2\\C(=O)Nc3ccc(F)cc32)c1C", "observed": "enzyme activity", "action": "inhibitor", "tested at": "0.3 µM", "measurement": "inhibition", "result": "1%"}
{"Structure (SMILES)": "Cc1cnc(NC2CCOCC2)nc1-n1cnc(C(=O)NC(CN)c2cc(F)cc(Cl)c2)c1 (centres unmarked)", "observed": "enzyme activity", "action": "inhibitor", "technique": "radiometric", "tested at": "1 µM", "measurement": "remaining activity", "result": "24%"}
